Results: ChEMBL document CHEMBL1649122, “Abc1p is a multidrug efflux transporter that tips the balance in favor of innate azole resistance in Candida krusei” (2009)
Converted amounts (≈) assume the structure as drawn. The source made the active and inactive calls. The rule behind the calls is not given here.

Columns and labels:
[1] = target: ATP binding cassette transporter Abc1p (Issatchenkia orientalis) (UniProt Q09GQ4); experiment: Inhibition of Candida krusei ABC1 expressed in Saccharomyces cerevisiae isolate ADdelta at 22 nM; conditions: Pichia kudriavzevii
[2] = target: ATP binding cassette transporter Abc1p (Issatchenkia orientalis) (UniProt Q09GQ4); experiment: Inhibition of Candida krusei Abc1p expressed in Saccharomyces cerevisiae isolate AD assessed as reduction of itraconazole MIC at 1 ug after 48 hrs by agarose diffusion assay; conditions: Pichia kudriavzevii
[3] = target: ATP binding cassette transporter Abc1p (Issatchenkia orientalis) (UniProt Q09GQ4); experiment: Inhibition of Candida krusei IF011 Abc1p assessed as reduction of itraconazole MIC at 1 ug after 48 hrs by agarose diffusion assay; conditions: Pichia kudriavzevii
[4] = target: ATP binding cassette transporter Abc1p (Issatchenkia orientalis) (UniProt Q09GQ4); experiment: Inhibition of Candida krusei B2399 Abc1p assessed as reduction of itraconazole MIC at 1 ug after 48 hrs by agarose diffusion assay; conditions: Pichia kudriavzevii
[5] = target: ATP binding cassette transporter Abc1p (Issatchenkia orientalis) (UniProt Q09GQ4); experiment: Inhibition of Candida krusei ABC1 expressed in Saccharomyces cerevisiae isolate ADdelta at 8 nM; conditions: Pichia kudriavzevii
[6] = tested on: Pichia kudriavzevii; experiment: Antimicrobial activity against Candida krusei IFO0011 after 48 hrs by liquid microdilution assay; type: functional; conditions: IFO0011, 48 h
Procedure, shortened: (§1)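 Liquid broth microdilution susceptibility assay in CSM medium at pH 7.0, which was also the medium used for the expression studies. Fungal strains were maintained in YPD. The S. cerevisiae test strains carry C. krusei ABC1 or fungal ERG11 alleles integrated at the chromosomal PDR5 locus.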

[7] = tested on: Pichia kudriavzevii; experiment: Antimicrobial activity against Candida krusei NZCDC 89.102 after 48 hrs by liquid microdilution assay; type: functional; conditions: NZCDC 89.102, 48 h; procedure, shortened: as §1
[8] = tested on: Saccharomyces cerevisiae; experiment: Fold resistant, ratio of MIC for Saccharomyces cerevisiae isolate ADdelta overexpressing Saccharomyces cerevisiae ERG11 to MIC for Saccharomyces cerevisiae isolate ADdelta overexpressing Abc1p; type: functional
Procedure, shortened: (§2)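 Fold resistance is the ratio of azole MICs between S. cerevisiae overexpressing strains. The MICs were measured by liquid broth microdilution in CSM medium at pH 7.0. The ERG11 or ABC1 constructs are integrated at the PDR5 locus.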

[9] = tested on: Pichia kudriavzevii; experiment: Antimicrobial activity against Candida krusei NZCDC 90.147 after 48 hrs by liquid microdilution assay; type: functional; conditions: NZCDC 90.147, 48 h; procedure, shortened: as §1
[10] = target: ATP binding cassette transporter Abc1p (Issatchenkia orientalis) (UniProt Q09GQ4); experiment: Inhibition of Candida krusei ABC1 expressed in Saccharomyces cerevisiae isolate ADdelta at 0.28 nM; conditions: Pichia kudriavzevii
[11] = tested on: Pichia kudriavzevii; experiment: Antimicrobial activity against Candida krusei NZCDC 90.147 after 48 hrs by CLSI method; type: functional
Procedure, shortened: (§3)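 Azole MICs were determined by the CLSI M27-A2 broth microdilution reference method. They were interpreted against the CLSI breakpoints. Strains were maintained in YPD medium (1% yeast extract, 2% peptone, 2% glucose).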

[12] = tested on: Saccharomyces cerevisiae; experiment: Antimicrobial activity against Saccharomyces cerevisiae isolate ADdelta overexpressing Abc1p after 48 hrs by liquid microdilution assay; type: functional; procedure, shortened: as §1
[13] = tested on: Pichia kudriavzevii; experiment: Antimicrobial activity against Candida krusei NZCDC 89.021 after 48 hrs by liquid microdilution assay; type: functional; conditions: NZCDC 89.021, 48 h; procedure, shortened: as §1
[14] = tested on: Saccharomyces cerevisiae; experiment: Antimicrobial activity against Saccharomyces cerevisiae isolate AD overexpressing Candida krusei ERG11C after 48 hrs by liquid microdilution assay; type: functional; procedure, shortened: as §1
[15] = tested on: Pichia kudriavzevii; experiment: Antimicrobial activity against Candida krusei NZCDC 89.021 after 48 hrs by CLSI method; type: functional; conditions: NZCDC 89.021, 48 h; procedure, shortened: as §3
[16] = tested on: Saccharomyces cerevisiae; experiment: Fold resistant, ratio of MIC for Saccharomyces cerevisiae isolate ADdelta overexpressing Candida krusei ERG11C to MIC for Saccharomyces cerevisiae isolate ADdelta overexpressing Abc1p; type: functional; procedure, shortened: as §2
[17] = tested on: Pichia kudriavzevii; experiment: Antimicrobial activity against Candida krusei NZCDC 89.221 after 48 hrs by CLSI method; type: functional; procedure, shortened: as §3
[18] = tested on: Pichia kudriavzevii; experiment: Antimicrobial activity against Candida krusei NZCDC 89.221 after 48 hrs by liquid microdilution assay; type: functional; conditions: NZCDC 89.221, 48 h; procedure, shortened: as §1
[19] = tested on: Saccharomyces cerevisiae; experiment: Fold resistant, ratio of MIC for Saccharomyces cerevisiae isolate ADdelta overexpressing Candida krusei ERG11g to MIC for Saccharomyces cerevisiae isolate ADdelta overexpressing Abc1p; type: functional; procedure, shortened: as §2
[20] = tested on: Saccharomyces cerevisiae; experiment: Fold resistant, ratio of MIC for Saccharomyces cerevisiae isolate ADdelta overexpressing Candida albicans ERG11A to MIC for Saccharomyces cerevisiae isolate ADdelta overexpressing Abc1p; type: functional; procedure, shortened: as §2
[21] = tested on: Saccharomyces cerevisiae; experiment: Antimicrobial activity against Saccharomyces cerevisiae isolate ADdelta overexpressing Candida krusei ERG11g after 48 hrs by liquid microdilution assay; type: functional; procedure, shortened: as §1
[22] = tested on: Pichia kudriavzevii; experiment: Antimicrobial activity against Candida krusei IFO0011 after 48 hrs by CLSI method; type: functional; conditions: IFO0011, 48 h; procedure, shortened: as §3
[23] = tested on: Saccharomyces cerevisiae; experiment: Antimicrobial activity against Saccharomyces cerevisiae isolate ADdelta overexpressing Candida albicans ERG11A after 48 hrs by liquid microdilution assay; type: functional; procedure, shortened: as §1
[24] = tested on: Pichia kudriavzevii; experiment: Antimicrobial activity against Candida krusei B2399 after 48 hrs by CLSI method; type: functional; conditions: B2399, 48 h; procedure, shortened: as §3
[25] = tested on: Saccharomyces cerevisiae; experiment: Antimicrobial activity against Saccharomyces cerevisiae isolate ADdelta overexpressing Saccharomyces cerevisiae ERG11 after 48 hrs by liquid microdilution assay; type: functional; procedure, shortened: as §1
[26] = tested on: Pichia kudriavzevii; experiment: Antimicrobial activity against Candida krusei NZCDC 89.102 after 48 hrs by CLSI method; type: functional; procedure, shortened: as §3
[27] = tested on: Pichia kudriavzevii; experiment: Antimicrobial activity against Candida krusei B2399 after 48 hrs by liquid microdilution assay; type: functional; conditions: B2399, 48 h; procedure, shortened: as §1
[28] = target: ATP binding cassette transporter Abc1p (Issatchenkia orientalis) (UniProt Q09GQ4); experiment: Inhibition of Candida krusei ABC1 expressed in Saccharomyces cerevisiae isolate ADdelta at 46 nM; conditions: Pichia kudriavzevii
Procedure, shortened: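 Agarose disk-diffusion test of S. cerevisiae AD overexpressing C. krusei Abc1p, with the parent AD strain as comparison. Cells were pregrown from YPD overnight into CSM to mid-log at 30°C. They were seeded at OD600 0.008 in CSM with 0.6% agarose, overlaid on CSM agar (pH 7.0). Paper disks carrying set nmol amounts of xenobiotic were applied, and plates were incubated at 30°C for 48 h before reading growth inhibition zones.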

[29] = target: ATP binding cassette transporter Abc1p (Issatchenkia orientalis) (UniProt Q09GQ4); experiment: Inhibition of Candida krusei B2399 Abc1p assessed as reduction of fluconazole MIC at 2.5 ug/ml after 48 hrs by checkerboard susceptibility assay; conditions: Pichia kudriavzevii
Procedure, shortened: (§4)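 Checkerboard liquid microdilution in CSM (pH 7.0). FLC or ITC MICs of AD/CkABC1g or C. krusei B2399 were measured across a range of milbemycin concentrations. Interaction was expressed as fractional inhibitory concentration index (FICI).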

[30] = target: ATP binding cassette transporter Abc1p (Issatchenkia orientalis) (UniProt Q09GQ4); experiment: Inhibition of Candida krusei Abc1g expressed in Saccharomyces cerevisiae isolate ADdelta assessed as reduction of fluconazole MIC at 2.5 ug/ml after 48 hrs by checkerboard susceptibility assay; conditions: Pichia kudriavzevii; procedure, shortened: as §4
[31] = target: ATP binding cassette transporter Abc1p (Issatchenkia orientalis) (UniProt Q09GQ4); experiment: Inhibition of Candida krusei B2399 Abc1p assessed as reduction of itraconazole MIC at 2.5 ug/ml after 48 hrs by checkerboard susceptibility assay; conditions: Pichia kudriavzevii; procedure, shortened: as §4
[32] = target: ATP binding cassette transporter Abc1p (Issatchenkia orientalis) (UniProt Q09GQ4); experiment: Inhibition of Candida krusei Abc1g expressed in Saccharomyces cerevisiae isolate ADdelta assessed as reduction of itraconazole MIC at 2.5 ug/ml after 48 hrs by checkerboard susceptibility assay; conditions: Pichia kudriavzevii; procedure, shortened: as §4
[33] = target: ATP binding cassette transporter Abc1p (Issatchenkia orientalis) (UniProt Q09GQ4); experiment: Inhibition of Candida krusei ABC1 expressed in Saccharomyces cerevisiae isolate ADdelta at 2 nM; conditions: Pichia kudriavzevii
[34] = target: ATP binding cassette transporter Abc1p (Issatchenkia orientalis) (UniProt Q09GQ4); experiment: Inhibition of Candida krusei ABC1 expressed in Saccharomyces cerevisiae isolate ADdelta at 0.37 nM; conditions: Pichia kudriavzevii

Q: With NYSTATIN as the compound, how does the Activity [1] read?
A: The Activity was “inactive”.

Q: Which results are given for `CO[C@@H]1C(C)=C[C@H]2C(=O)O[C@H]3C[C@@H](C/C=C(\C)C[C@@H](C)/C=C/C=C(\CO)[C@]2(O)[C@@H]1O)O[C@@]1(CC[C@H](C)[C@@H](C)O1)C3`?
A: Activity [2]: Active; Activity [3]: Active; Activity [4]: Active

Q: For `CO[C@@H]1C[C@@H](C[C@H]2CC[C@H](C)[C@H]([C@@H](C)C(=O)O)O2)O[C@]2(O[C@](C)([C@H]3CC[C@@](C)([C@@H]4O[C@@H]([C@H]5O[C@@](O)(CO)[C@H](C)C[C@@H]5C)C[C@@H]4C)O3)C[C@H]2C)[C@@H]1C`, which Activity [5] is on record?
A: The Activity was “Active”.

Q: What does the source list for `CC(=O)N1CCN(c2ccc(OCC3COC(Cn4ccnc4)(c4ccc(Cl)cc4Cl)O3)cc2)CC1` (configuration not stated) [KETOCONAZOLE]?
A: MIC [6]: 2 µg/mL (≈ 3.76 µM); MIC [7]: 4 µg/mL (≈ 7.53 µM); ratio [8]: 2; MIC [9]: 4 µg/mL (≈ 7.53 µM); Activity [10]: inactive; MIC [11]: 1 µg/mL (≈ 1.88 µM); MIC [12]: 0.031 µg/mL (≈ 0.0583 µM); MIC [13]: 4 µg/mL (≈ 7.53 µM); MIC [14]: 0.063 µg/mL (≈ 0.119 µM); MIC [15]: 0.5 µg/mL (≈ 0.941 µM); ratio [16]: 2; MIC [17]: 0.5 µg/mL (≈ 0.941 µM); MIC [18]: 2 µg/mL (≈ 3.76 µM); ratio [19]: 64; ratio [20]: 4; MIC [21]: 2 µg/mL (≈ 3.76 µM); MIC [22]: 1 µg/mL (≈ 1.88 µM); MIC [23]: 0.125 µg/mL (≈ 0.235 µM); MIC [24]: 0.5 µg/mL (≈ 0.941 µM); MIC [25]: 0.063 µg/mL (≈ 0.119 µM); MIC [26]: 0.5 µg/mL (≈ 0.941 µM); MIC [27]: 2 µg/mL (≈ 3.76 µM)

Q: `CN(C/C=C/C#CC(C)(C)C)Cc1cccc2ccccc12` was tested. Which Activity [28] did it give?
A: Its Activity is “inactive”.

Q: How did the Activity [2] turn out when `CC1=C[C@H]2C(=O)O[C@H]3C[C@@H](C/C=C(\C)C[C@@H](C)/C=C/C=C(\C)[C@]2(O)[C@H](O)[C@@H]1O)O[C@@]1(CC[C@H](C)[C@@H](C)O1)C3` was run?
A: The Activity was “Active”.

Q: What about the Activity [29] of the same compound?
A: Its Activity is “Active”.

Q: And the Activity [3]?
A: The Activity was “Active”.

Q: And the Activity [30]?
A: Its Activity is “Active”.

Q: And the Activity [31]?
A: The Activity was “Active”.

Q: And the Activity [4]?
A: Its Activity is “Active”.

Q: What about the Activity [32] of the same compound?
A: The Activity was “Active”.

Q: For `C/C=C/C/C=C/CCC(=O)[C@H]1O[C@H]1C(N)=O`, which Activity [33] is on record?
A: Its Activity is “Active”.

Q: For `C[C@@H]1C[C@@H]([C@H](O)CC2CC(=O)NC(=O)C2)C(=O)[C@@H](C)C1`, which Activity [34] is on record?
A: Its Activity is “Active”.
